Molecular target: Metabotropic glutamate receptor 5 (Homo sapiens, UniProt P41594)
Assay: Displacement of [3H]M-MPEP from mGluR5 (unknown origin) at 1 uM measured after 60 mins relative to control
In short: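 Rat cerebrocortical membranes or membranes from A18 cells expressing human mGlu5a, incubated with [³H]M-MPEP and test compound at 1 µM in 50 mM Tris pH 7.6 with 2 mM MgCl₂ and 2 mM CaCl₂, 60 min at 25°C. Non-specific binding was taken with […]. Result is % displacement, run in duplicate or triplicate.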

Sequence of Metabotropic glutamate receptor 5 (P41594 21-1212 limits assumed): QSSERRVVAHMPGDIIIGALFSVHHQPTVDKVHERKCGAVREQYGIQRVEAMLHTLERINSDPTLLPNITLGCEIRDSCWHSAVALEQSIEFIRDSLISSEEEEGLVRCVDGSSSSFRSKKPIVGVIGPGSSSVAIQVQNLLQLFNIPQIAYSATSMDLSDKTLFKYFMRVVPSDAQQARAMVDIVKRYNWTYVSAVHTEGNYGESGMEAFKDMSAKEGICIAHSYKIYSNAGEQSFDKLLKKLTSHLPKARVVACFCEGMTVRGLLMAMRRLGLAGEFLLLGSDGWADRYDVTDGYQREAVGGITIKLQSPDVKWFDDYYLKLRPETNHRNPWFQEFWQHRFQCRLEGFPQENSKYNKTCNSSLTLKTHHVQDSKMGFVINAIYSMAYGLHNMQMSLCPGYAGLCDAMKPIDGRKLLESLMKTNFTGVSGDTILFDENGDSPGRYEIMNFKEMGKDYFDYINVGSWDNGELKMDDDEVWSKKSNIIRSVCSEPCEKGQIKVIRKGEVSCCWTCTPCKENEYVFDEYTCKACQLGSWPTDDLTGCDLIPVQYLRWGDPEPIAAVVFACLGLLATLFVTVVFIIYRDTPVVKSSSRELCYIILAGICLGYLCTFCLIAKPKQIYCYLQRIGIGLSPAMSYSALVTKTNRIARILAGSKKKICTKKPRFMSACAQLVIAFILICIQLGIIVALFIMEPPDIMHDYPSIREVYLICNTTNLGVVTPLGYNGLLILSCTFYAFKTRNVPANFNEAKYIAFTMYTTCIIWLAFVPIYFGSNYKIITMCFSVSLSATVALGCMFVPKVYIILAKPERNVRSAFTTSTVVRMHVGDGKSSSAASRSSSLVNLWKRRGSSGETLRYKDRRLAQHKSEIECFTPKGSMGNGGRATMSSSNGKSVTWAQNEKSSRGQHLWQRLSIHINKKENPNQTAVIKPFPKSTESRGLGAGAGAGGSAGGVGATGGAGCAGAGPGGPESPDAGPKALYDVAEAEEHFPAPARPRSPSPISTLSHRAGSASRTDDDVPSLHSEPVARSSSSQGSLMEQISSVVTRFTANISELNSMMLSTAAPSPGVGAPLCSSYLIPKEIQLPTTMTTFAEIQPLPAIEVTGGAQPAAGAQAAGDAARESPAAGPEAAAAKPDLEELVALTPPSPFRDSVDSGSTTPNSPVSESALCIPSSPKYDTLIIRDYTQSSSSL

Row | inhibition | SMILES
1 | 95% | CC1CCN(c2c(S(=O)(=O)c3ccc(F)c(Cl)c3)cnc3ccc(F)cc23)CC1
2 | 86% | Cc1ccc(S(=O)(=O)c2cnc3cc(Cl)ccc3c2N2CCC(C)CC2)cc1C
3 | 90% | COc1ccc(S(=O)(=O)c2cnc3cc(F)ccc3c2N2CCC(C)CC2)cc1
4 | 96% | COc1cccc(S(=O)(=O)c2cnc3ccc(C)cc3c2N2CCC(C)CC2)c1
5 | 90% | COc1ccc2ncc(S(=O)(=O)c3ccc(C)cc3)c(N3CCC(C)CC3)c2c1
6 | -3% | COc1ccc2ncc(S(=O)(=O)c3ccc(OC)c(OC)c3)c(N3CCC(C)CC3)c2c1
7 | 70% | CC1CCN(c2c(S(=O)(=O)c3ccc(C#N)cc3)cnc3cc(Cl)ccc23)CC1
8 | 62% | COc1ccc(S(=O)(=O)c2cnc3ccc(C)cc3c2N2CCC(C)CC2)cc1
9 | 93% | COc1cccc(S(=O)(=O)c2cnc3cc(Cl)ccc3c2N2CCC(C)CC2)c1
10 | 66% | Cc1ccc(S(=O)(=O)c2cnc3ccc(C)cc3c2N2CCOCC2)cc1
11 | 67% | COc1ccc(S(=O)(=O)c2cnc3c(F)cccc3c2N2CCC(C)CC2)cc1
12 | 49% | Cc1cc(C)cc(S(=O)(=O)c2cnc3ccc(Cl)cc3c2N2CCC(C)CC2)c1
13 | 93% | Cc1ccc2ncc(S(=O)(=O)c3ccc(F)c(Cl)c3)c(N3CCC(C)CC3)c2c1
14 | 91% | CC1CCN(c2c(S(=O)(=O)c3ccc(F)cc3)cnc3cc(Cl)ccc23)CC1
15 | 18% | COc1ccc(S(=O)(=O)c2cnc3ccc(F)cc3c2N2CCOCC2)cc1
16 | 72% | Cc1ccc2ncc(S(=O)(=O)c3cc(F)cc(F)c3)c(N3CCC(C)CC3)c2c1

Row | inhibition | SMILES
17 | 87% | COc1ccc2ncc(S(=O)(=O)c3ccc(Cl)c(Cl)c3)c(N3CCC(C)CC3)c2c1
18 | 82% | Cc1ccc2ncc(S(=O)(=O)c3ccc(Cl)c(Cl)c3)c(N3CCC(C)CC3)c2c1
19 | 79% | COc1ccc(S(=O)(=O)c2cnc3cc(Cl)ccc3c2N2CCC(C)CC2)cc1
20 | 82% | Cc1ccc(S(=O)(=O)c2cnc3ccc(C)cc3c2N2CCC(C)CC2)cc1
21 | 91% | Cc1ccc(S(=O)(=O)c2cnc3ccc(F)cc3c2N2CCC(C)CC2)cc1Cl
22 | 80% | CC1CCN(c2c(S(=O)(=O)c3ccc(Cl)cc3)cnc3ccc(F)cc23)CC1
23 | 76% | CC1CCN(c2c(S(=O)(=O)c3cccc(F)c3)cnc3ccc(F)cc23)CC1
24 | 83% | Cc1cc(C)cc(S(=O)(=O)c2cnc3ccc(F)cc3c2N2CCC(C)CC2)c1
25 | 23% | COc1ccc(S(=O)(=O)c2cnc3cc(F)ccc3c2N2CCOCC2)cc1
26 | 91% | CC1CCN(c2c(S(=O)(=O)c3ccc(Cl)cc3)cnc3cc(Cl)ccc23)CC1
27 | 68% | Cc1ccc(S(=O)(=O)c2cnc3ccc(Cl)cc3c2N2CCC(C)CC2)cc1F
28 | 31% | CC1CCN(c2c(S(=O)(=O)c3ccc(C#N)cc3)cnc3ccc(Cl)cc23)CC1
29 | 95% | Cc1ccc(S(=O)(=O)c2cnc3ccc(Cl)cc3c2N2CCC(C)CC2)cc1
30 | 92% | Cc1ccc(S(=O)(=O)c2cnc3ccc(F)cc3c2N2CCC(C)CC2)cc1C
31 | 65% | COc1cccc(S(=O)(=O)c2cnc3ccc(C)cc3c2N2CCOCC2)c1
32 | 90% | Cc1ccc2ncc(S(=O)(=O)c3ccc(F)cc3)c(N3CCC(C)CC3)c2c1

Second part, the compound before the results:

Row | SMILES | inhibition
33 | Cc1cc(C)cc(S(=O)(=O)c2cnc3ccc(Cl)cc3c2N2CCOCC2)c1 | 14%
34 | Cc1ccc2ncc(S(=O)(=O)c3cccc(Cl)c3)c(N3CCOCC3)c2c1 | 44%
35 | COc1ccc(S(=O)(=O)c2cnc3cc(Cl)ccc3c2N2CCC(C)CC2)cc1Cl | 93%
36 | CC1CCN(c2c(S(=O)(=O)c3cccc(C#N)c3)cnc3ccc(F)cc23)CC1 | 93%
37 | O=S(=O)(c1ccc(Cl)c(Cl)c1)c1cnc2cc(F)ccc2c1N1CCOCC1 | 86%
38 | NS(=O)(=O)N1CCN(c2c(S(=O)(=O)c3cccc(F)c3)cnc3cc(F)ccc23)CC1 | 1.9%
39 | Cc1ccc(S(=O)(=O)c2cnc3cc(Cl)ccc3c2N2CCC(C)CC2)cc1F | 85%
40 | N#Cc1ccc(S(=O)(=O)c2cnc3cc(F)ccc3c2N2CCOCC2)cc1 | 4%
41 | CC1CCN(c2c(S(=O)(=O)c3cccc(F)c3)cnc3c(F)cccc23)CC1 | 62%
42 | Cc1cc(C)cc(S(=O)(=O)c2cnc3cc(Cl)ccc3c2N2CCOCC2)c1 | 24%
43 | Cc1ccc(S(=O)(=O)c2cnc3cc(Cl)ccc3c2N2CCOCC2)cc1Cl | 87%
44 | Cc1ccc2ncc(S(=O)(=O)c3ccccc3)c(N3CCOCC3)c2c1 | 86%
45 | O=S(=O)(c1ccc(Cl)c(Cl)c1)c1cnc2c(F)cccc2c1N1CCOCC1 | 86%
46 | O=S(=O)(c1ccc(Cl)c(Cl)c1)c1cnc2ccc(F)cc2c1N1CCOCC1 | 68%
47 | CC1CCN(c2c(S(=O)(=O)c3ccc(Cl)cc3)cnc3c(F)cccc23)CC1 | 85%
48 | N#Cc1ccc(S(=O)(=O)c2cnc3ccc(Cl)cc3c2N2CCOCC2)cc1 | 4%
49 | COc1ccc2ncc(S(=O)(=O)c3cccc(Cl)c3)c(N3CCOCC3)c2c1 | 12%
50 | COc1cccc(S(=O)(=O)c2cnc3ccc(OC)cc3c2N2CCOCC2)c1 | 20%
51 | COCC1CCN(c2c(S(=O)(=O)c3ccc(F)cc3)cnc3cc(F)ccc23)CC1 | 76.1%
52 | COc1ccc2ncc(S(=O)(=O)c3ccc(C)c(F)c3)c(N3CCOCC3)c2c1 | 4%
53 | Cc1ccc(S(=O)(=O)c2cnc3cc(F)ccc3c2N2CCOCC2)cc1C | 74%
54 | NC(=O)C1CCN(c2c(S(=O)(=O)c3ccccc3)cnc3ccccc23)CC1 | 24.8%

Row | SMILES | inhibition
55 | O=S(=O)(c1ccc(Cl)cc1)c1cnc2cc(F)ccc2c1N1CCOCC1 | 50%
56 | CC1CCN(c2c(S(=O)(=O)c3cccc(Cl)c3)cnc3cc(Cl)ccc23)CC1 | 92%
57 | Cc1ccc(S(=O)(=O)c2cnc3cc(Cl)ccc3c2N2CCC(C)CC2)cc1Cl | 89%
58 | COc1ccc(S(=O)(=O)c2cnc3ccc(F)cc3c2N2CCOCC2)cc1Cl | 26%
59 | CC1CCN(c2c(S(=O)(=O)c3ccccc3)cnc3cc(Cl)ccc23)CC1 | 93%
60 | O=S(=O)(c1ccc(Cl)cc1)c1cnc2ccc(F)cc2c1N1CCOCC1 | 78%
61 | CC1CCN(c2c(S(=O)(=O)c3ccc(F)c(F)c3)cnc3c(F)cccc23)CC1 | 93%
62 | O=S(=O)(c1ccc(F)c(Cl)c1)c1cnc2ccc(F)cc2c1N1CCOCC1 | 58%
63 | Cc1ccc2ncc(S(=O)(=O)c3ccc(F)c(Cl)c3)c(N3CCOCC3)c2c1 | 73%
64 | Cc1ccc(S(=O)(=O)c2cnc3ccc(Cl)cc3c2N2CCOCC2)cc1C | 90%
65 | CCOC(=O)C1CCN(c2c(S(=O)(=O)c3ccccc3)cnc3ccccc23)CC1 | 33%
66 | CC1CCN(c2c(S(=O)(=O)c3ccc(F)c(Cl)c3)cnc3cc(Cl)ccc23)CC1 | 94%
67 | Cc1cc(C)cc(S(=O)(=O)c2cnc3cc(F)ccc3c2N2CCC(C)CC2)c1 | 80%
68 | CC1CCN(c2c(S(=O)(=O)c3cccc(C#N)c3)cnc3cc(F)ccc23)CC1 | 92 to 92.4%
69 | COc1ccc2ncc(S(=O)(=O)c3cc(Cl)cc(Cl)c3)c(N3CCOCC3)c2c1 | 23%
70 | O=S(=O)(c1cccc(F)c1)c1cnc2cc(F)ccc2c1N1CCSCC1 | 62.7%
71 | Cc1ccc2ncc(S(=O)(=O)c3cc(F)cc(F)c3)c(N3CCOCC3)c2c1 | 34%
72 | CC1CCN(c2c(S(=O)(=O)c3ccc(C#N)cc3)cnc3c(F)cccc23)CC1 | 86%
73 | Cc1cc(C)cc(S(=O)(=O)c2cnc3cc(F)ccc3c2N2CCOCC2)c1 | 58%
74 | O=S(=O)(c1cccc(Cl)c1)c1cnc2cc(Cl)ccc2c1N1CCOCC1 | 81%
75 | Cc1ccc(S(=O)(=O)c2cnc3cc(F)ccc3c2N2CCOCC2)cc1 | 33%
76 | COc1cccc(S(=O)(=O)c2cnc3ccc(F)cc3c2N2CCOCC2)c1 | 41%

Row | SMILES | inhibition
77 | CC1CCN(c2c(S(=O)(=O)c3cc(Cl)cc(Cl)c3)cnc3cc(F)ccc23)CC1 | 87%
78 | Cc1ccc(S(=O)(=O)c2cnc3cc(Cl)ccc3c2N2CCOCC2)cc1C | 87%
79 | CC1CCN(c2c(S(=O)(=O)c3ccc(Cl)c(Cl)c3)cnc3cc(Cl)ccc23)CC1 | 89%
80 | CC1CCN(c2c(S(=O)(=O)c3ccccc3)cnc3cc(F)ccc23)CC1 | 87%
81 | O=S(=O)(c1ccccc1)c1cnc2cc(Cl)ccc2c1N1CCOCC1 | 5%
82 | O=S(=O)(c1cc(Cl)cc(Cl)c1)c1cnc2cc(F)ccc2c1N1CCOCC1 | 74%
83 | N#Cc1cccc(S(=O)(=O)c2cnc3cc(Cl)ccc3c2N2CCOCC2)c1 | 73%
84 | O=S(=O)(c1ccc(F)c(F)c1)c1cnc2cc(F)ccc2c1N1CCOCC1 | 56%
85 | Cc1cc(C)cc(S(=O)(=O)c2cnc3ccc(F)cc3c2N2CCOCC2)c1 | 43%
86 | CC1CCN(c2c(S(=O)(=O)c3cc(F)cc(F)c3)cnc3c(F)cccc23)CC1 | 9%
87 | O=S(=O)(c1ccc(Cl)c(Cl)c1)c1cnc2ccc(Cl)cc2c1N1CCOCC1 | 63%
88 | N#Cc1cccc(S(=O)(=O)c2cnc3ccc(F)cc3c2N2CCOCC2)c1 | 25%
89 | CC1CCN(c2c(S(=O)(=O)c3cccc(F)c3)cnc3cc(Cl)ccc23)CC1 | 5.6 to 96%
90 | O=S(=O)(c1ccccc1)c1cnc2ccc(F)cc2c1N1CCOCC1 | 81%
91 | Cc1ccc(S(=O)(=O)c2cnc3ccc(F)cc3c2N2CCOCC2)cc1Cl | 69%
92 | COc1ccc2ncc(S(=O)(=O)c3ccc(C)c(Cl)c3)c(N3CCOCC3)c2c1 | 28%
93 | O=S(=O)(c1cccc(F)c1)c1cnc2cc(F)ccc2c1N1CCOCC1 | 4 to 4.1%
94 | N#Cc1ccc(S(=O)(=O)c2cnc3c(F)cccc3c2N2CCOCC2)cc1 | 6%
95 | COc1ccc2ncc(S(=O)(=O)c3cccc(F)c3)c(N3CCOCC3)c2c1 | -3%
96 | O=S(=O)(c1ccc(F)cc1)c1cnc2cc(Cl)ccc2c1N1CCC(CO)CC1 | 75%
97 | O=S(=O)(c1cccc(Cl)c1)c1cnc2ccc(F)cc2c1N1CCOCC1 | 40%
98 | O=S(=O)(c1ccc(F)c(F)c1)c1cnc2ccc(F)cc2c1N1CCOCC1 | 10%

Source: ChEMBL document CHEMBL4052615, “Discovery of 4-amino-3-arylsulfoquinolines, a novel non-acetylenic chemotype of metabotropic glutamate 5 (mGlu5) receptor negative allosteric modulators” (Eur J Med Chem, 2017)
